From ChEMBL document CHEMBL1926610, “Design and synthesis of pyridone inhibitors of non-nucleoside reverse transcriptase” (Bioorg Med Chem Lett, 2011)
pKi: −log10 of the molar value.

How the values were obtained:
MT4 [1] = assay: Cytotoxicity against human MT4 cells; type: cell-based
Outline: (§1)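 Cytotoxicity in MT-4 human T-lymphoid cells run alongside the cell culture antiviral assay (RPMI 1640, 10% FBS or 50% NHS), tested up to the assay upper limit of 8.3 μM.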

[2] = Inhibition of Human immunodeficiency virus wild type reverse transcriptase by SPA assay
Outline: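 Wild-type HIV RT enzyme inhibition measured in a standard SPA assay. Values are geometric mean of at least two determinations.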

[3] = molecular target: Human immunodeficiency virus type 1 reverse transcriptase (Human immunodeficiency virus 1, UniProt Q72547, K103N); assay: Inhibition of Human immunodeficiency virus reverse transcriptase K103N mutant by SPA assay
Outline: (§2)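 Scintillation proximity assay (SPA) of mutant RT enzyme inhibition. Values are geometric means of at least two determinations.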

[4] = molecular target: Human immunodeficiency virus type 1 reverse transcriptase (Human immunodeficiency virus 1, UniProt Q72547, Y181C); assay: Inhibition of Human immunodeficiency virus reverse transcriptase Y181C mutant by SPA assay; outline: as §2
[5] = tested on: Human immunodeficiency virus; assay: Antiviral activity against Human immunodeficiency virus expressing wild type RT infected in human MT4 cells by p24 antigen assay in the presence of 10% FBS; type: functional; settings: Human immunodeficiency virus 1, MT4; read-out: CIC95
Outline: (§3)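 CIC95 = concentration at which spread of virus is inhibited by >95% in MT-4 human T-lymphoid cells in RPMI 1640 medium containing either 10% FBS or 50% normal human serum (to assess protein binding). Geometric mean of at least 2 determinations.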

[6] = tested on: Human immunodeficiency virus; assay: Antiviral activity against Human immunodeficiency virus expressing RT K103N mutant infected in human MT4 cells by p24 antigen assay in the presence of 10% FBS; type: functional; settings: Human immunodeficiency virus 1, MT4; read-out: CIC95
Outline: (§4)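 Spread assay in MT-4 human T-lymphoid cells in RPMI 1640 with 10% FBS. CIC95 is the concentration inhibiting viral spread by >95%, reported as the geometric mean of at least 2 determinations. Cytotoxicity was checked up to 8.3 μM.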

[7] = tested on: Human immunodeficiency virus; assay: Antiviral activity against Human immunodeficiency virus expressing RT Y181C mutant infected in human MT4 cells by p24 antigen assay in the presence of 10% FBS; type: functional; settings: Human immunodeficiency virus 1, MT4; read-out: CIC95; outline: as §4
[8] = tested on: Human immunodeficiency virus; assay: Antiviral activity against Human immunodeficiency virus expressing RT K103N/Y181C double mutant infected in human MT4 cells by p24 antigen assay in the presence of 10% FBS; type: functional; settings: Human immunodeficiency virus 1, MT4; read-out: CIC95; outline: as §4
[9] = tested on: Human immunodeficiency virus; assay: Antiviral activity against Human immunodeficiency virus expressing wild type RT infected in human MT4 cells by p24 antigen assay in the presence of 50% normal human serum; type: functional; settings: Human immunodeficiency virus 1, MT4; read-out: CIC95; outline: as §3
MT4 [10] = assay: Cytotoxicity against human MT4 cells up to 8.3 uM; type: cell-based; outline: as §1
[11] = tested on: Human immunodeficiency virus; assay: Antiviral activity against Human immunodeficiency virus expressing RT K103N/Y181C double mutant infected in human MT4 cells by p24 antigen assay in the presence of 10% FBS relative to MK-4965; type: functional
[12] = tested on: Human immunodeficiency virus; assay: Antiviral activity against Human immunodeficiency virus expressing RT K103N mutant infected in human MT4 cells by p24 antigen assay in the presence of 50% normal human serum; type: functional; settings: Human immunodeficiency virus 1, MT4; read-out: CIC95
Outline: (§5)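 MT-4 human T-lymphoid cells were kept in RPMI 1640 containing 50% normal human serum to assess protein binding. Readout is CIC95, the concentration blocking >95% of virus spread. Values are geometric means of at least 2 determinations.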

[13] = tested on: Human immunodeficiency virus; assay: Antiviral activity against Human immunodeficiency virus expressing RT Y181C mutant infected in human MT4 cells by p24 antigen assay in the presence of 50% normal human serum; type: functional; settings: Human immunodeficiency virus 1, MT4; read-out: CIC95; outline: as §5
[14] = tested on: Human immunodeficiency virus; assay: Antiviral activity against Human immunodeficiency virus expressing RT K103N/Y181C double mutant infected in human MT4 cells by p24 antigen assay in the presence of 50% normal human serum; type: functional; settings: Human immunodeficiency virus 1, MT4; read-out: CIC95; outline: as §5
[15] = Plasma protein binding in human; type: ADME, cell-free; settings: read-out: PPB (converted)
[16] = tested on: Human immunodeficiency virus; assay: Antiviral activity against Human immunodeficiency virus expressing wild type RT infected in human MT4 cells by p24 antigen assay in the presence of 50% normal human serum relative to MK-4965; type: functional
[17] = tested on: Human immunodeficiency virus; assay: Antiviral activity against Human immunodeficiency virus expressing wild type RT infected in human MT4 cells by p24 antigen assay in the presence of 50% normal human serum relative to TMC-278; type: functional
[18] = tested on: Human immunodeficiency virus; assay: Antiviral activity against Human immunodeficiency virus expressing wild type RT infected in human MT4 cells by p24 antigen assay in the presence of 50% normal human serum relative to UK-453061; type: functional
[19] = Volume of distribution in Sprague-Dawley rat at 10 mg/kg, po and 2 mg/kg, iv; type: ADME, organism-based; settings: in vivo
Outline: (§6)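 Sprague Dawley rats given iv dose 2 mpk as a DMSO solution via indwelling jugular vein cannula, and p.o. dose 10 mpk as aqueous methylcellulose (methocel) suspension. Plasma levels by LC-MS; absolute oral bioavailability from comparison of mean plasma AUC. Average of at least 2 rats.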

[20] = Plasma clearance in Sprague-Dawley rat at 10 mg/kg, po and 2 mg/kg, iv; type: ADME, organism-based; outline: as §6
[21] = Half life in Sprague-Dawley rat at 10 mg/kg, po and 2 mg/kg, iv; type: ADME, organism-based; settings: in vivo; outline: as §6
[22] = Oral bioavailability in Sprague-Dawley rat at 10 mg/kg; type: ADME, organism-based; settings: in vivo; outline: as §6
Rattus norvegicus = assay: Dose normalized AUC in Sprague-Dawley rat at 10 mg/kg, po; type: ADME, organism-based; design: dose 10 mg/kg, route oral; settings: in vivo; outline: as §6
[23] = Volume of distribution in Sprague-Dawley rat at 1 mg/kg, iv; type: ADME, organism-based; design: dose 1 mg/kg, route intravenous; settings: in vivo
Outline: (§7)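 Sprague Dawley rats dosed iv at 1 mpk in DMSO via indwelling jugular vein cannula, no oral arm. Plasma concentrations by LC-MS.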

[24] = Plasma clearance in Sprague-Dawley rat at 1 mg/kg, iv; type: ADME, organism-based; design: dose 1 mg/kg, route intravenous; outline: as §7
[25] = Half life in Sprague-Dawley rat at 1 mg/kg, iv; type: ADME, organism-based; design: dose 1 mg/kg, route intravenous; settings: in vivo; outline: as §7

| Structure (SMILES) | Activity (MT4 [1]) | pKi [2] | pKi [3] | pKi [4] | IC95 [5] [µM] | IC95 [6] [µM] | IC95 [7] [µM] | IC95 [8] [µM] | IC95 [9] [µM] | Activity (MT4 [10]) | IC95 [12] [µM] | IC95 [13] [µM] | IC95 [14] [µM] | fraction unbound [15] | Vd [19] [L/kg] | clearance [20] [mL/min/kg] | half-life [21] [h] | bioavailability [22] [%] | AUC/dose (Rattus norvegicus) [µM·h] | other results |
| --- | --- | --- | --- | --- | --- | --- | --- | --- | --- | --- | --- | --- | --- | --- | --- | --- | --- | --- | --- | --- |
| N#Cc1cc(Cl)cc(Oc2c(Cl)ccn(Cc3n[nH]c4ncccc34)c2=O)c1 | Non-toxic | 9.11 | 8.82 | 9.00 | 0.0024 | 0.0029 | 0.0078 | 0.007 | 0.0077 | Non-toxic | 0.012 | 0.02 | 0.069 | 0.033 | 2 | 12 | 4 | 57 | 1.6 | fold change (FC) [11]: 10; fold change (FC) [16]: 4; fold change (FC) [17]: 4; fold change (FC) [18]: 4 |
| Cc1ccn(Cc2n[nH]c3ncccc23)c(=O)c1Oc1cc(Cl)cc(C#N)c1 | – | 8.60 | 8.43 | 8.51 | 0.0036 | 0.01 | – | 0.031 | 0.012 | Non-toxic | – | – | – | – | 3.7 | 11 | – | 8.5 | 0.31 | – |
| CCc1nn(CCO)c(CC)c1Oc1cc(C#N)cc(C#N)c1 [LERSIVIRINE] | Non-toxic | – | – | – | – | – | – | – | 0.04 | – | 0.07 | 0.068 | 0.1 | 0.49 | – | – | – | – | – | – |
| N#Cc1cc(Cl)cc(Oc2c(Cl)c(Cl)cn(Cc3n[nH]c4ncccc34)c2=O)c1 | – | 9.00 | 8.80 | 8.89 | 0.0046 | 0.011 | 0.015 | 0.031 | 0.015 | Non-toxic | – | – | – | – | 27 | 27 | 19 | 0 | 0 | – |
| Cc1ccn(CCc2n[nH]c3ncccc23)c(=O)c1Oc1cc(Cl)cc(C#N)c1 | – | 7.60 | 7.24 | 7.29 | 0.248 | 0.447 | – | – | 0.611 | Non-toxic | – | – | – | – | – | – | – | – | – | Vd [23]: 0.6 L/kg; clearance [24]: 31 mL/min/kg; half-life [25]: 0.75 h |
| Cc1cc(/C=C/C#N)cc(C)c1Nc1ccnc(Nc2ccc(C#N)cc2)n1 [RILPIVIRINE] | Non-toxic | – | – | – | – | – | – | – | 0.036 | – | 0.046 | 0.104 | 0.311 | 0.003 | – | – | – | – | – | – |
| N#Cc1cc(Cl)cc(Oc2cc(OCc3n[nH]c4nc(N)ccc34)ccc2Cl)c1 | Non-toxic | 9.70 | – | – | 0.005 | 0.012 | 0.027 | 0.073 | 0.026 | Non-toxic | 0.054 | 0.175 | 0.589 | 0.035 | – | – | – | – | – | – |
| N#Cc1cc(Cl)cc(Oc2cc(Cc3n[nH]c4ncccc34)ccc2Cl)c1 | – | 9.62 | 9.32 | 9.29 | 0.022 | 0.211 | – | – | – | – | – | – | – | – | – | – | – | – | – | – |
| N#Cc1cc(Cl)cc(Oc2c(Cl)ccn(Cc3n[nH]c4nc(N)ccc34)c2=O)c1 | – | 8.89 | 8.68 | 8.74 | 0.0019 | 0.0071 | 0.063 | 0.03 | 0.011 | Non-toxic | – | – | – | – | 0.8 | 12 | 1.4 | 6 | 0.15 | – |
